Experimental data reported in article PMC7024737 (British Journal of Pharmacology, 2020).
Several values for one entry are separate records, joined by “and”; a condition that tells them apart may be missing. Equal entries are not always repeated. Where two headings read alike, the source gives them in different places.

What was measured:
[1] = system: human platelets (PRP); assay: Shear stress-induced platelet aggregation; assay type: cell-based
[2] = system: human platelets (PRP); assay: Agonist-induced platelet aggregation in human PRP; assay type: cell-based; conditions: for IC50: Homo sapiens, Platelet
Method in brief: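 Human blood was anticoagulated with 3.2% citrate (1:9) and spun at 150 g for 15 min to give PRP, adjusted to 3 × 10^8 platelets/ml with PPP. PRP was incubated with test compound for 30 min at 37°C, then stimulated for 6 min with thrombin (0.6–0.8 U·ml−1), collagen (2–4 μg·ml−1), ADP (5–10 μM) or ristocetin (1.0–1.25 mg·ml−1). Aggregation was read by light transmission, with PPP as 100%.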

[3] = system: washed human platelets; assay: SIPA in washed human platelets; assay type: cell-based; conditions: 30 min incubation, n = 6
Method in brief: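 Human washed platelets (3 × 10^8/ml in Tyrode's pH 7.4, 2 mM CaCl2) were preincubated with test compound for 30 min, and 10 μg·ml−1 vWF was added. They were then sheared in a cone-plate viscometer at 10,800 s−1 for 10 min at 37°C and fixed with 0.5% glutaraldehyde. Aggregation was scored from single-cell counts by light microscopy and […]. n = 6, mean ± SEM.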

[4] = system: platelets in human whole blood; assay: Thrombus formation under flow conditions, collagen-coated flow chamber; assay type: cell-based; conditions: shear rate 1,500 s^−1, concentration-dependent, n = 5
Method in brief: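 Flow chambers were coated with 100 μg·ml−1 equine type I collagen for 60 min at room temperature, washed with PBS and blocked with 1% BSA for 60 min. Whole blood loaded with 5 μM calcein‑green AM was incubated with test compound for 30 min. It was perfused at 1,500 s−1 for 5 min, imaged by confocal microscopy, and reported as % coverage area, n = 5.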

[5] = system: washed platelets; assay: Intracellular calcium level under high shear stress; assay type: cell-based, human; conditions: washed platelets, 10,800 s^−1, concentration-dependent
[6] = system: platelets; assay: 5-HT release under high shear stress; assay type: cell-based, human
Method in brief: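 Platelets were treated with a range of test compound concentrations for 30 min and exposed to high shear stress. Supernatants were collected by centrifugation at 12,000 g for 5 min at 4°C, and 5‑HT was measured by ELISA. Samples were run in duplicate, n = 5 per group. Values are expressed relative to matched vehicle and normalised to unsheared samples.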

[7] = system: washed platelets; assay: P-selectin expression under high shear stress; assay type: cell-based, human
Method in brief: (§1)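 Human washed platelets (acid–citrate–dextrose with 1 μM PGE1, washed in Tyrode's pH 7.4, 3 × 10^8/ml, 2 mM CaCl2) were incubated with a range of test compound concentrations, then sheared at 10,800 s−1 for 10 min in a cone-plate viscometer. Cells were labelled with anti-CD42b-PE plus anti-CD62P-FITC, PAC-1-FITC or Alexa Fluor 488-fibrinogen for 20 min in the dark and read by flow cytometry (10,000 events). Values are relative to vehicle and normalised to unsheared samples, mean ± SEM. n = 6 for P-selectin and PAC-1, n = 5 for fibrinogen.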

[8] = system: GP IIb/IIIa; assay: GP IIb/IIIa activation under high shear stress; assay type: cell-based, human
Method in brief: as §1

[9] = system: washed platelets; assay: Fibrinogen binding under high shear stress; assay type: cell-based, human
Method in brief: as §1

[10] = system: platelets; assay: Platelet cytotoxicity, LDH leakage; assay type: cell-based, human; conditions: concentrations up to 1,000 μM
Method in brief: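 Platelets were incubated with test compound and centrifuged. Supernatant was added to Tris‑EDTA NADH buffer (56 mM Tris, 5.6 mM EDTA, 0.17 mM β‑NADH, pH 7.4) and preincubated for 10 min at 37°C, then 14‑mM pyruvate solution was added. LDH was read as the fall in A339, expressed as % of total activity in a 0.3% Triton X‑100 lysate. Samples were run in duplicate, with five repeats.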

[11] = biological target: vWF–GP Ib interaction (Homo sapiens, UniProt P04275); assay: vWF binding to platelets under high shear stress; assay type: cell-based
Sequence of vWF–GP Ib interaction (P04275 764-2813 limits assumed): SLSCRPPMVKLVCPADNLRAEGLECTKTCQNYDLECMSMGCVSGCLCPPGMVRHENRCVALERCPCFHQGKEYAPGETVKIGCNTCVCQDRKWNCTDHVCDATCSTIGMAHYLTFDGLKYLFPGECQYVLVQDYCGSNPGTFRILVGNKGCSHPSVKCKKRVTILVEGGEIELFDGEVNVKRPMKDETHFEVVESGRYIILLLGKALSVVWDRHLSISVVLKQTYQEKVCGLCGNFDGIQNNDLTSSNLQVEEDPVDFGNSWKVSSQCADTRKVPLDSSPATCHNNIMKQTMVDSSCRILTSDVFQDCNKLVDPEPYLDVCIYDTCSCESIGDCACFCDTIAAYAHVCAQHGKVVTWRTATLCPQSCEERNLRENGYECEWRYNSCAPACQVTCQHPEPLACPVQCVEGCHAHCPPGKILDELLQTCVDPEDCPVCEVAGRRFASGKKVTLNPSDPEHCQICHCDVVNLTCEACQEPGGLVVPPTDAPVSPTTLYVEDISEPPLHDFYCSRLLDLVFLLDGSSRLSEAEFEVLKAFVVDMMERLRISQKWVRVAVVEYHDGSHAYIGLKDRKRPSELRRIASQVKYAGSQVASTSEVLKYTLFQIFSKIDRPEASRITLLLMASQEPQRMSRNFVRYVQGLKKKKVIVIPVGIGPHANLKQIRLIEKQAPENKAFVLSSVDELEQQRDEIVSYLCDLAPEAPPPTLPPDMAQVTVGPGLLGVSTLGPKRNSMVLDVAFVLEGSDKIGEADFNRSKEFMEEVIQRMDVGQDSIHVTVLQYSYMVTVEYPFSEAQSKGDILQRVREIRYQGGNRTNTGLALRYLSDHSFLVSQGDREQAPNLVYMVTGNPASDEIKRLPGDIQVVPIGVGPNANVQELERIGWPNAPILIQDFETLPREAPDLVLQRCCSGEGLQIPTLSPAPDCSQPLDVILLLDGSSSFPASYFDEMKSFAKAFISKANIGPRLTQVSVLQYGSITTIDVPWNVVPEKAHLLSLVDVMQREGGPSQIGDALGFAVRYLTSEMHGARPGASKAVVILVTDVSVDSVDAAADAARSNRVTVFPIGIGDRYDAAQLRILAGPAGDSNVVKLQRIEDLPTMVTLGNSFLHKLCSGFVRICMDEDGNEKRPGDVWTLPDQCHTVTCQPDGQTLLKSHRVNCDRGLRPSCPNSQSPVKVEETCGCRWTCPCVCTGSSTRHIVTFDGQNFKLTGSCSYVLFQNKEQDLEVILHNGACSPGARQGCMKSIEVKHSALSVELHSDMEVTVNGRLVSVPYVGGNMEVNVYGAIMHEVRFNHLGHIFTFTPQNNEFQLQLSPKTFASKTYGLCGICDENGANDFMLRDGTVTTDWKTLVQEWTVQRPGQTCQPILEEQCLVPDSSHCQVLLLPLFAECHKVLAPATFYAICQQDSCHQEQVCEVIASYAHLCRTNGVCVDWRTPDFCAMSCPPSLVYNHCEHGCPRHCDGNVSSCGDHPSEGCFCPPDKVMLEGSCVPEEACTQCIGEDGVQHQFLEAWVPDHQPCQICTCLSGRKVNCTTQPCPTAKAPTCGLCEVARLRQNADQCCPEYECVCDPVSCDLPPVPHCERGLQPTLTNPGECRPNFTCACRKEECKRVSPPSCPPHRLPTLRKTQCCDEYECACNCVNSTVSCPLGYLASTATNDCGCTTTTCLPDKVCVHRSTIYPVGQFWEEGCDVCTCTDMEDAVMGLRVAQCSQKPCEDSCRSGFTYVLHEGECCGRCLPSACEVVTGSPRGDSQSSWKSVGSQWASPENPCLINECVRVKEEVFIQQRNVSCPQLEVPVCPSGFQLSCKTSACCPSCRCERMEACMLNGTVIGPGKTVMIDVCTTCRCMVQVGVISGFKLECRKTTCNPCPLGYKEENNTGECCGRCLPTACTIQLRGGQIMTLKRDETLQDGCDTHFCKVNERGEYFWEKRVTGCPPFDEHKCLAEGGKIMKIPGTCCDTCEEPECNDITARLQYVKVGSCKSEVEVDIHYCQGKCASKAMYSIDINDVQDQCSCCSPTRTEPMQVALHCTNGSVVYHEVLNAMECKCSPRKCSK
Method in brief: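 Platelets were treated with test compound, exposed to shear stress, and diluted in Tyrode's buffer. They were stained with anti‑vWF‑FITC and anti‑CD42b‑PE for 20 min in the dark, and 10,000 events were analysed by flow cytometry. For GP IIb/IIIa blockade, platelets were preincubated with 2 mM Arg‑Gly‑Asp. Values are expressed relative to vehicle and normalised to unsheared samples, n = 5.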

[12] = system: human purified vWF; assay: Platelet adhesion to vWF-coated flow chamber under high shear stress; assay type: cell-based; conditions: flow chamber coated with 50 μg·ml^−1 vWF
[13] = Pharmacokinetic experiments in rats; assay type: in vivo; conditions: Sprague-Dawley, rat, plasma; for Tmax: SD rats, p.o. 25 mg·kg^−1
[14] = system: rat platelets (PRP); assay: SIPA in rat PRP in vitro; assay type: cell-based; conditions: n = 8
[15] = system: rat platelets (PRP); assay: Ex vivo determination of SIPA inhibition after oral dosing; assay type: in vivo; conditions: rats, 5, 10 and 25 mg·kg^−1 p.o., 1 hr
Method in brief: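 Male SD rats (280–320 g) were gavaged with test compound in 5% DMSO/10% Tween 80 in water at 5 ml·kg−1. After 1 hr, aortic blood was drawn under urethane (1.25 g·kg−1 i.p.) into 3.8% citrate (1:9), and PRP was prepared. PRP was sheared at 10,800 s−1 in a cone‑plate viscometer, fixed with glutaraldehyde, and aggregation was scored by microscopic single‑cell count. n = 6 rats per group.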

[16] = system: carotid artery thrombosis in SD rats; assay: FeCl3-induced arterial thrombosis model; assay type: in vivo, rat
[17] = system: SD rats; assay: Transection tail bleeding time; assay type: in vivo, rat
Method in brief: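 Male SD rats were dosed orally with test compound, either once or twice daily for 2 weeks; clopidogrel 8 mg·kg−1 was given on the same regimens. One hour after dosing, under urethane (1.25 g·kg−1 i.p.), tails were transected 3 mm from the tip and blotted every 30 s until bleeding stopped, with a 30 min cut‑off. n = 6 (single) or 5 (multiple) per group.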

[18] = Ex vivo prothrombin time and activated partial thromboplastin time; conditions: rats, therapeutic dose range p.o., 1 hr

CCc1occc(=O)c1OC(=O)c1ccc(O)c(OC)c1 [SP‐8008, benzoic acid, 4‐hydroxy‐3‐methoxy‐, 2‐ethyl‐4‐oxo‐4H‐pyran‐3‐yl ester]
inhibition at 25 µM ([1]; Homo sapiens, Platelet, read-out: In vitro SIPA inhibition (%)): 84 ± 16% | Effect on SIPA in human PRP ([1]; concentration-dependent, 30 min incubation, n = 8): significantly inhibited | Selectivity for SIPA over thrombin, collagen, ADP ([1]; ratio of IC50 values): over 150 fold | IC50 ([2]; read-out: IC50 (μM), platelet activator ADP): > 250 µM | IC50 ([2]; read-out: IC50 (μM), platelet activator collagen): > 250 µM | IC50 ([2]; read-out: IC50 (μM), platelet activator thrombin): > 250 µM | Ristocetin-induced platelet aggregation ([2]; human PRP, ristocetin): attenuated | Effect on SIPA in washed human platelets [3]: suppressed | Size and number of platelet aggregates in collagen-coated flow chamber [4]: significantly reduced | Effect on shear stress-induced intracellular calcium elevation [5]: decreased the elevation of intracellular calcium | Effect on shear stress-induced 5-HT release (dense granule secretion) [6]: significant reduction | Effect on shear stress-induced P-selectin expression (α-granule secretion) [7]: significant reduction | Effect on shear stress-induced GP IIb/IIIa activation [8]: significantly blocked | Effect on shear stress-induced fibrinogen binding [9]: significantly blocked | LDH leakage from platelets [10]: did not increase LDH leakage | Binding of vWF to platelets under high shear with GP IIb/IIIa blocked ([11]; GP IIb/IIIa blocked by Arg-Gly-Asp 2 mM): maintained | Binding of vWF to platelets under high shear ([11]; GP IIb/IIIa free, concentration-dependent): markedly blocked | Adhesion of platelets to vWF-coated surfaces [12]: significantly inhibited | AUC(0-inf) ([13]; iv, 10 mg/kg): 3250 ng·h/mL | Vd ([13]; iv, 10 mg/kg): 5.3 ± 1.1 L/kg | clearance ([13]; iv, 10 mg/kg): 51.7 mL/min/kg | half-life ([13]; iv, 10 mg/kg): 2.4 ± 0.5 h | bioavailability ([13]; oral, 25 mg·kg^−1): 55.3 ± 16.7% | AUC(0-inf) ([13]; po, 25 mg/kg): 4490 ng·h/mL | Cmax ([13]; po, 25 mg/kg): 2370 ng/mL | half-life ([13]; po, 25 mg/kg): 3.6 ± 1.4 h | Tmax ([13]; po, 25 mg/kg, tmax (hr)): 7.2 ± 6 min | Tmax ([13]; po, 25 mg/kg, tmax): ~7 min | concentration at 3 min ([13]; po, 25 mg·kg^−1): 2290 ng/mL | concentration at 15 min ([13]; po, 25 mg·kg^−1): 1750 ng/mL and 6 µM | concentration at 30 min ([13]; po, 25 mg·kg^−1): 1060 ng/mL and 3.7 µM | concentration at 1 hr ([13]; po, 25 mg·kg^−1): 2.2 µM and 586 ng/mL | concentration at 4 hr ([13]; po, 25 mg·kg^−1): 1.3 µM and 366 ng/mL | concentration at 8 hr ([13]; po, 25 mg·kg^−1): 700 nM and 198 ng/mL | Effect on SIPA in rat platelets in vitro [14]: significantly inhibited | Ex vivo effect on SIPA after oral administration [15]: dose‐dependent inhibitory effects | Potency against arterial thrombosis after intravenous administration ([16]; intravenous administration, data not shown): strong inhibitory potency | Inhibition of arterial thrombosis compared with clopidogrel (8 mg·kg^−1) ([16]; rats, 25 mg·kg^−1 p.o., single treatment): close to that provided by clopidogrel | Time to occlusion, single treatment ([16]; rats, 10 or 25 mg·kg^−1 p.o., FeCl3): significantly prolong | Antithrombotic effects, multiple treatments ([16]; rats, oral twice daily for 5 days (2 weeks elsewhere in the source)): further confirmed | Tail bleeding time, single dose ([17]; single oral dose up to 100 mg·kg^−1): did not prolong bleeding time | Blood clotting time (prothrombin time and activated partial thromboplastin time) [18]: did not prolong blood clotting time

COC(=O)[C@H](c1ccccc1Cl)N1CCc2sccc2C1 [clopidogrel, reference compound]
Tail bleeding time (bleeding risk) ([17]; 8 mg·kg^−1): clearly increased
